From ChEMBL document CHEMBL3808334, “Synthesis and in vitro evaluation of novel triazine analogues as anticancer agents and their interaction studies with bovine serum albumin” (Eur J Med Chem, 2016)

Key:
Format in all cases: functional
[1] = Growth inhibition of human HCC2998 cells assessed as cell growth at 10^-4 M incubated for 48 hrs by sulforhodamine B assay; settings: HCC 2998, 48 h, read-out: Activity
[2] = Growth inhibition of human OVCAR8 cells incubated for 48 hrs by sulforhodamine B assay; settings: OVCAR-8, 48 h
Method in brief: (§1)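 Cells were plated at 5,000–40,000 per well according to doubling time and preincubated 24 h at 37 °C in 5% CO2; time-zero plates were then TCA-fixed. Five concentrations (10-fold or ½-log dilutions, DMSO stock) were incubated 48 h. Cells were TCA-fixed, stained with 0.4% SRB and read at 515 nm. GI50 was taken where [(Ti−Tz)/(C−Tz)]×100 = 50.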

[3] = system: CCRF-CEM; test: Growth inhibition of human CCRF-CEM cells assessed as cell growth at 10^-5 M incubated for 48 hrs by sulforhodamine B assay; settings: read-out: Activity
Method in brief: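 Leukemia line in the five-dose format: five concentrations from 10-fold or ½-log serial dilutions. Plated at 5,000–40,000 cells per well, preincubated 24 h, then compound added for 48 h at 37 °C, 5% CO₂. Sulforhodamine B absorbance read at 515 nm. Growth is computed against time-zero (Tz) and control (C) readings; GI₅₀ is where [(Ti−Tz)/(C−Tz)]×100 = 50.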

[4] = Growth inhibition of human RPMI8226 cells assessed as cell growth at 10 uM incubated for 48 hrs by sulforhodamine B assay; settings: RPMI-8226, 48 h, read-out: Activity
[5] = system: NCI-H226; test: Growth inhibition of human NCI-H226 cells incubated for 48 hrs by sulforhodamine B assay; settings: NCI-H226, 48 h; method in brief: as §1
[6] = Growth inhibition of human OVCAR8 cells assessed as cell growth at 10^-7 M incubated for 48 hrs by sulforhodamine B assay; settings: OVCAR-8, 48 h, read-out: Activity
[7] = system: MDA-MB-231; test: Growth inhibition of human MDA-MB-231 cells assessed as cell growth at 10^-8 M incubated for 48 hrs by sulforhodamine B assay; settings: MDA-MB-231, 48 h, read-out: Activity
[8] = system: Malme-3M; test: Growth inhibition of human MALME-3M cells assessed as cell growth at 10^-8 M incubated for 48 hrs by sulforhodamine B assay; settings: read-out: Activity
[9] = system: NCI-H322M; test: Growth inhibition of human NCI-H322M cells assessed as cell growth at 10 uM incubated for 48 hrs by sulforhodamine B assay; settings: read-out: Activity
[10] = system: SR; test: Growth inhibition of human SR cells assessed as cell growth at 10^-4 M incubated for 48 hrs by sulforhodamine B assay; settings: read-out: Activity
[11] = Growth inhibition of human HCT116 cells incubated for 48 hrs by sulforhodamine B assay; settings: HCT-116, 48 h
Method in brief: (§2)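 Cells seeded at 5,000–40,000/well according to doubling time and preincubated 24 h at 37 °C, 5% CO2. Time-zero plates were TCA-fixed. DMSO concentrate was diluted in medium with 50 µg/ml gentamicin to give five concentrations (10-fold or ½ log steps), then exposed 48 h. Cells were TCA-fixed, stained with 0.4% SRB and read at 515 nm. Percent growth was taken against time-zero and control; GI50, TGI and LC50 derived.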

[12] = Growth inhibition of human OVCAR4 cells assessed as cell growth at 10^-7 M incubated for 48 hrs by sulforhodamine B assay; settings: OVCAR-4, 48 h, read-out: Activity
[13] = Growth inhibition of human HOP62 cells assessed as cell growth at 10 uM incubated for 48 hrs by sulforhodamine B assay; settings: HOP-62, 48 h, read-out: Activity
[14] = Growth inhibition of human HL-60(TB) cells incubated for 48 hrs by sulforhodamine B assay; settings: HL-60, 48 h
Method in brief: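 Five-concentration, 48 h SRB screen (10-fold or ½-log dilutions from a 400× DMSO concentrate; 24 h preincubation at 37 °C, 5% CO₂; time-zero plate; A515). GI50 was solved from (Ti−Tz)/(C−Tz)×100 = 50. TGI was taken where Ti = Tz, and LC50 from (Ti−Tz)/[…].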

[15] = system: EKVX; test: Growth inhibition of human EKVX cells assessed as cell growth at 10^-6 M incubated for 48 hrs by sulforhodamine B assay; settings: read-out: Activity; method in brief: as §2
[16] = system: MDA-MB-435; test: Growth inhibition of human MDA-MB-435 cells assessed as cell growth at 10^-7 M incubated for 48 hrs by sulforhodamine B assay; settings: MDA-MB-435, 48 h, read-out: Activity
[17] = Growth inhibition of human PC3 cells assessed as cell growth at 10^-7 M incubated for 48 hrs by sulforhodamine B assay; settings: PC-3, 48 h, read-out: Activity
[18] = system: SK-MEL-28; test: Growth inhibition of human SK-MEL-28 cells assessed as cell growth at 10^-5 M incubated for 48 hrs by sulforhodamine B assay; settings: SK-MEL-28, 48 h, read-out: Activity
[19] = Growth inhibition of human OVCAR4 cells assessed as cell growth at 10^-8 M incubated for 48 hrs by sulforhodamine B assay; settings: OVCAR-4, 48 h, read-out: Activity
[20] = Growth inhibition of human DU145 cells assessed as cell growth at 10^-5 M incubated for 48 hrs by sulforhodamine B assay; settings: DU-145, 48 h, read-out: Activity; method in brief: as §2
[21] = system: NCI/ADR-RES; test: Growth inhibition of human NCI/ADR-RES cells assessed as cell growth at 10 uM incubated for 48 hrs by sulforhodamine B assay; settings: read-out: Activity
[22] = Growth inhibition of human DU145 cells assessed as cell growth at 10 uM incubated for 48 hrs by sulforhodamine B assay; settings: DU-145, 48 h, read-out: Activity
Method in brief: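 Primary screen at one dose (10 µM) across 60 human cancer cell lines. Readout was growth percent relative to untreated control and time-zero.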

[23] = system: HT-29; test: Growth inhibition of human HT-29 cells assessed as cell growth at 10^-4 M incubated for 48 hrs by sulforhodamine B assay; settings: HT-29, 48 h, read-out: Activity
[24] = system: T47D; test: Growth inhibition of human T47D cells assessed as cell growth at 10 uM incubated for 48 hrs by sulforhodamine B assay; settings: read-out: Activity
[25] = system: NCI/ADR-RES; test: Growth inhibition of human NCI/ADR-RES cells incubated for 48 hrs by sulforhodamine B assay; method in brief: as §1
[26] = read-out: LC50 (the source's name)
[27] = read-out: pLC50 (the source's name) (converted)

c1ccc(-c2nc(Nc3ccc(-c4nc5ccccc5[nH]4)cc3)nc(N3CCOCC3)n2)cc1
growth at 100 µM [1]: -48% | GI50 ([2]; read-out: GI50): 1.72 µM | CC50 [2, 26]: 6.79 µM | TGI ([2]; read-out: TGI): 3.41 µM | GI50 ([2]; read-out: pGI50 (converted)): 1.7 µM | CC50 [2, 27]: 6.76 µM | TGI ([2]; read-out: pTGI (converted)): 3.39 µM | growth at 10 µM [3]: -33% | growth at 10 µM [4]: -22.6% | GI50 ([5]; read-out: GI50): 2.4 µM | CC50 [5, 26]: 8.75 µM | TGI ([5]; read-out: TGI): 4.58 µM | GI50 ([5]; read-out: pGI50 (converted)): 2.4 µM | CC50 [5, 27]: 8.71 µM | TGI ([5]; read-out: pTGI (converted)): 4.57 µM | growth at 0.1 µM [6]: 104% | growth at 0.01 µM [7]: 97% | growth at 0.01 µM [8]: 106% | growth at 10 µM [9]: -0.47% | growth at 100 µM [10]: -28% | GI50 ([11]; read-out: GI50): 0.394 µM | CC50 [11, 26]: 7.18 µM | TGI ([11]; read-out: TGI): 1.62 µM | GI50 ([11]; read-out: pGI50 (converted)): 0.398 µM | CC50 [11, 27]: 7.24 µM | TGI ([11]; read-out: pTGI (converted)): 1.62 µM | growth at 0.1 µM [12]: 103% | growth at 10 µM [13]: -64.5% | GI50 ([14]; read-out: GI50): 0.031 µM | LC50 ([14]; read-out: LC50): 31.2 µM | TGI ([14]; read-out: TGI): 0.601 µM | GI50 ([14]; read-out: pGI50 (converted)): 0.0309 µM | LC50 ([14]; read-out: pLC50 (converted)): 30.9 µM | TGI ([14]; read-out: pTGI (converted)): 0.603 µM | growth at 1 µM [15]: 81% | growth at 0.1 µM [16]: 101% | growth at 0.1 µM [17]: 106% | growth at 10 µM [18]: -86% | growth at 0.01 µM [19]: 104% | growth at 10 µM [20]: -96% | growth at 10 µM [21]: -60.8% | growth at 10 µM [22]: -27.8% | growth at 100 µM [23]: -76% | growth at 10 µM [24]: -62.3% | GI50 ([25]; read-out: GI50): 1.93 µM | CC50 [25, 26]: > 100 µM | TGI ([25]; read-out: TGI): 5.53 µM | GI50 ([25]; read-out: pGI50 (converted)): 1.95 µM | CC50 [25, 27]: > 100 µM | TGI ([25]; read-out: pTGI (converted)): 5.5 µM

Fc1ccc(-c2nc(Nc3ccc(-c4nc5ccccc5[nH]4)cc3)nc(N3CCOCC3)n2)cc1
growth at 100 µM [1]: 2% | GI50 ([2]; read-out: GI50): 3.26 µM | CC50 [2, 26]: > 100 µM | TGI ([2]; read-out: TGI): 10.8 µM | GI50 ([2]; read-out: pGI50 (converted)): 3.24 µM | CC50 [2, 27]: > 100 µM | TGI ([2]; read-out: pTGI (converted)): 10.7 µM | growth at 10 µM [3]: 7% | growth at 10 µM [4]: -13.8% | GI50 ([5]; read-out: GI50): 3.32 µM | CC50 [5, 26]: > 100 µM | TGI ([5]; read-out: TGI): 8.6 µM | GI50 ([5]; read-out: pGI50 (converted)): 3.31 µM | CC50 [5, 27]: > 100 µM | TGI ([5]; read-out: pTGI (converted)): 8.51 µM | growth at 0.1 µM [6]: 104% | growth at 0.01 µM [7]: 92% | growth at 0.01 µM [8]: 96% | growth at 10 µM [9]: 27% | growth at 100 µM [10]: 1% | GI50 ([11]; read-out: GI50): 1.9 µM | CC50 [11, 26]: 6.56 µM | TGI ([11]; read-out: TGI): 3.53 µM | GI50 ([11]; read-out: pGI50 (converted)): 1.91 µM | CC50 [11, 27]: 6.61 µM | TGI ([11]; read-out: pTGI (converted)): 3.55 µM | growth at 0.1 µM [12]: 104% | growth at 10 µM [13]: -27.3% | GI50 ([14]; read-out: GI50): 1.94 µM | LC50 ([14]; read-out: LC50): > 100 µM | TGI ([14]; read-out: TGI): 5.67 µM | GI50 ([14]; read-out: pGI50 (converted)): 1.95 µM | LC50 ([14]; read-out: pLC50 (converted)): > 100 µM | TGI ([14]; read-out: pTGI (converted)): 5.62 µM | growth at 1 µM [15]: 83% | growth at 0.1 µM [16]: 102% | growth at 0.1 µM [17]: 105% | growth at 10 µM [18]: -49% | growth at 0.01 µM [19]: 99% | growth at 10 µM [20]: 25% | growth at 10 µM [21]: 34.2% | growth at 10 µM [22]: 38.5% | growth at 100 µM [23]: -43% | growth at 10 µM [24]: 16.1% | GI50 ([25]; read-out: GI50): 3.18 µM | CC50 [25, 26]: > 100 µM | TGI ([25]; read-out: TGI): 26.7 µM | GI50 ([25]; read-out: pGI50 (converted)): 3.16 µM | CC50 [25, 27]: > 100 µM | TGI ([25]; read-out: pTGI (converted)): 26.9 µM
